Results as given in paper PMC3319430 (Journal of Medicinal Chemistry, 2009).
Each block holds one compound with its values, some of them ahead of it.

Legend:
[1] = cited from earlier work
[2] = cited from earlier work; remark: listed apart in the source
CFTR [3] = molecular target: T1, CFTR (Homo sapiens, UniProt P13569); test: Cell-attached single-channel patch-clamp recordings of CFTR; type: cell-based; details: 1 µM
human wild-type CFTR = human wild-type CFTR (Homo sapiens, UniProt P13569); test: Whole-cell patch-clamp in CFTR-expressing FRT cells; type: cell-based; details: 500 nM; ±100 mV
Sequence of human wild-type CFTR (P13569 whole entry): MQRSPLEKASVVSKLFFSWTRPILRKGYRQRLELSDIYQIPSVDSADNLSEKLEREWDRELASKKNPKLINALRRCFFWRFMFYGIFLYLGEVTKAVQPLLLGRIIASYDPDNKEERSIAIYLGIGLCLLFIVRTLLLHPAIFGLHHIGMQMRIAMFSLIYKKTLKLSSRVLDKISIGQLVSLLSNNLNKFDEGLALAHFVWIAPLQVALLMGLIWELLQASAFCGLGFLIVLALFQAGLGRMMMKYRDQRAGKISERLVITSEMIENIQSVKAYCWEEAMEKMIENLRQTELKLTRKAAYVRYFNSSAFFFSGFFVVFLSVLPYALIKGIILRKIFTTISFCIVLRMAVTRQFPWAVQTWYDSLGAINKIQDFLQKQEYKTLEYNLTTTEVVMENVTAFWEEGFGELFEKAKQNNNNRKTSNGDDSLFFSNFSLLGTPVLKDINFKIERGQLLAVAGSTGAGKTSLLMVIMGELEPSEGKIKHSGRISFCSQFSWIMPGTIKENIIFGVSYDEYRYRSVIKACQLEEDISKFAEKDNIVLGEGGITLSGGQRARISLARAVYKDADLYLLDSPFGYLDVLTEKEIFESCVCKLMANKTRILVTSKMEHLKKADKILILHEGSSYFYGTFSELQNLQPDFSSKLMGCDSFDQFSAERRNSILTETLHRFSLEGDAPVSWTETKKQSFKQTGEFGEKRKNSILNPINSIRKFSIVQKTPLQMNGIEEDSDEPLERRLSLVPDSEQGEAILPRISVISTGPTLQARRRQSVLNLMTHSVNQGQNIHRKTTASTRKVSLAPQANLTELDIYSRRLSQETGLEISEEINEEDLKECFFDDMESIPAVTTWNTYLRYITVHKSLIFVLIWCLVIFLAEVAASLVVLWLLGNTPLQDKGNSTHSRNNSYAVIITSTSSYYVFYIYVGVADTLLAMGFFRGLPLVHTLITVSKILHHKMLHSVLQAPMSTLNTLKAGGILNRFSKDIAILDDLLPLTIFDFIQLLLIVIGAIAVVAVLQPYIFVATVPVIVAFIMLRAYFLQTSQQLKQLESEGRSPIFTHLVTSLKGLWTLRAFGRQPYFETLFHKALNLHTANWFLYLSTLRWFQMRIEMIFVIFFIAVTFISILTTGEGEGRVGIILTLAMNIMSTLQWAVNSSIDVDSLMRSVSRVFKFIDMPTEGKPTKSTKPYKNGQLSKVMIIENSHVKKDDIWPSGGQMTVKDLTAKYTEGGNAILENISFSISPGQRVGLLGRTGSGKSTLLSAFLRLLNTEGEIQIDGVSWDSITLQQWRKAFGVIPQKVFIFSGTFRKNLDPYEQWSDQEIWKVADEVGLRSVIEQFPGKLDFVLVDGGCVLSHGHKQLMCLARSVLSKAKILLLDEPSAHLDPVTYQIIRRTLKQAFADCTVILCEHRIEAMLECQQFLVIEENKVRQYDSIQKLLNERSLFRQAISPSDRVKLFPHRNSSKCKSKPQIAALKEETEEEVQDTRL

[4] = molecular target: CFTR chloride conductance (Homo sapiens, UniProt P13569); test: Apical membrane chloride current; type: cell-based
Sequence of CFTR chloride conductance (P13569 whole entry): as above

[5] = tested on: renal cysts in E13.5 embryonic kidneys; test: Embryonic kidney organ culture model of polycystic kidney disease; set-up: species or system mouse
Summary of the method: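 Metanephroi from E13.5 mouse embryos, on porous inserts in DMEM/Ham's F-12 with glutamine, HEPES, insulin, transferrin, selenium, prostaglandin E, T3 and antibiotics, 37 °C humidified CO2. Medium with 100 µM 8-Br-cAMP ± test compound replaced every 12 h. For preformed cysts, compound was added at day 3 of 8-Br-cAMP. Transmitted-light images were taken, and % cyst area = total cyst area/total kidney area; 6–8 kidneys.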

[6] = tested on: calcium-activated chloride channels; test: UTP-induced chloride current in cystic fibrosis; type: cell-based, human; details: 10 or 20 µM
Summary of the method: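 Short-circuit current in cystic fibrosis human bronchial epithelial cells on inserts in Ussing chambers. Krebs-bicarbonate solution on both sides, gassed with 5% CO2 in air, 37 °C. ENaC was blocked with 10 µM amiloride. Calcium-activated chloride channels were stimulated with 100 µM UTP, and test compound was added.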

CFTR [7] = molecular target: T1, CFTR; test: Fluorescence platereader assay of CFTR-mediated iodide influx; type: cell-based; details: result in words
Summary of the method: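 FRT cells co-expressing human wild-type CFTR and YFP-H148Q halide sensor, assayed 48 h after plating at confluence. After PBS washes, cells were activated with 5 µM forskolin, 100 µM IBMX and 25 µM apigenin. Test compound was added 5 min later, 25 µM final, for 15 min. Fluorescence was read 2 s baseline, then 10 s after iodide-for-chloride PBS addition. Initial influx rate was fitted by nonlinear regression.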

T1 sequence (P13569 whole entry): as above

Structure (SMILES): O=C(O)c1ccc(/C=C2\SC(=S)N(c3cccc(C(F)(F)F)c3)C2=O)cc1 [CFTRinh-172]
Aqueous solubility [1]: low aqueous solubility | Toxicity [2]: low toxicity

Mean channel closed time (CFTR [3]): greatly increased | Mean channel open time (CFTR [3]): did not significantly change | Unitary conductance (CFTR [3]; +80 mV): did not change | Channel open probability (Po) (CFTR [3]; forskolin 10 µM and IBMX 100 µM, control 0.50 ± 0.04): 0.14 ± 0.03 | CFTR current-voltage relationship after addition (human wild-type CFTR): remained linear | Potency with apigenin or IBMX as agonists compared to CPT-cAMP ([4]; apigenin (100 µM) or IBMX (100 µM)): mildly reduced | Kidney growth ([5]; in culture medium): did not affect kidney growth
Structure (SMILES): Cc1ccc(C2Nc3ccccc3-n3c(-c4ccccc4)c4c(=O)n(C)c(=O)n(C)c4c32)o1 (stereo not shown) [PPQ-102, 7,9-Dimethyl-11-phenyl-6-(5-methylfuran-2-yl)-5,6-dihydropyrimido[4′,5′-3,4]pyrrolo[1,2-a]quinoxaline-8,10-(7H,9H)-dione]
Reversibility of inhibition ([4]; 30 min incubation with 2 µM followed by 10 min washout): complete restoration of CFTR chloride current | Inhibition of cyst formation (percentage area occupied by cysts) ([5]; 0.5 µM, 100 µM 8-Br-cAMP, 4 days in culture): > 60% | Reversibility of cyst inhibition ([5]; 2.5 µM removed after 3 days, 8-Br-cAMP continued): reversible | Size of preformed cysts ([5]; 5 µM added at day 3 of 8-Br-cAMP, over 1 and 2 days): remarkable reduction in cyst size | Cysts at 2.5 and 5 µM ([5]; 2.5 and 5 µM, 100 µM 8-Br-cAMP, 4 days): near complete absence of cysts | Inhibition of UTP-induced chloride currents [6]: little inhibition

CFTR inhibition activity (CFTR [7]): abolished CFTR inhibition activity
Structure (SMILES): Cc1ccc(C(=O)Nc2ccccc2-n2cc3c(c2-c2ccccc2)c(=O)n(C)c(=O)n3C)o1 [PPQ-102b, N-(2-(1,3-Dimethyl-2,4-dioxo-5-phenyl-3,4-dihydro-1H-pyrrolo[3,4-d]pyrimidin-6(2H)-yl)phenyl)-5-methylfuran-2-carboxamide]
